By inhibition is commonly meant the drop in the measured response relative to a control, in per cent. As usually defined, the IC50 is the concentration that gives 50% inhibition. High values mean lower potency, low ones higher potency. Broadly, the clearance is the volume of plasma or blood freed of the substance per unit of time. A word on the half-life: it is the time in which the quantity being followed falls by half. A higher half-life goes with slow decline.

We go through 3 molecules from ChEMBL document CHEMBL1147738, “Potent and selective mitogen-activated protein kinase kinase (MEK) 1,2 inhibitors. 1. 4-(4-bromo-2-fluorophenylamino)-1- methylpyridin-2(1H)-ones” (J Med Chem, 2006).

Data set [1] addresses T1, Serine/threonine-protein kinase Chk1 (Homo sapiens) (UniProt O14757).
T1 sequence (whole entry): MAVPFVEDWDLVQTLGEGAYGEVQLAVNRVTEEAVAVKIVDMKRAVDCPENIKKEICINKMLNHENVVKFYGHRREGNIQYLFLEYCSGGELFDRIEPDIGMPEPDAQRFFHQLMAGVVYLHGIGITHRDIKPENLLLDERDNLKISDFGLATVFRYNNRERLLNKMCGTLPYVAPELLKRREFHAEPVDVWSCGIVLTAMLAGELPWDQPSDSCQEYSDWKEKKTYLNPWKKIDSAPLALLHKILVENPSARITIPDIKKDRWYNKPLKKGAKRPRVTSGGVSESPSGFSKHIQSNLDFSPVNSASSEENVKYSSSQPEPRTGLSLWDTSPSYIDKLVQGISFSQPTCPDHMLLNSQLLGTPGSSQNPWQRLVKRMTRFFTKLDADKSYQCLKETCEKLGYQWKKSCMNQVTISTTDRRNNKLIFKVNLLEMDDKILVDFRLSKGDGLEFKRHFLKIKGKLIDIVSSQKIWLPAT
The experiment in a line: Inhibition of CHK1 at 10 uM. The essentials: (§1)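 Kinase panel run at Upstate (Dundee). Each compound was tested at 10 µM against each enzyme and reported as % inhibition.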

Data set [2] concerns the target Casein kinase II (Homo sapiens) (UniProt P67870+P68400+P19784). Nature of the data set: Inhibition of CK2 at 10 uM. The format is protein-complex assay. The essentials: as §1
Data set [3] addresses Dual specificity mitogen-activated protein kinase kinase 1 (Homo sapiens, UniProt Q02750). The experiment in a line: Inhibitory activity against MEK1.
Data set [4] has as its target Mitogen-activated protein kinase 11 (Homo sapiens) (UniProt Q15759). Nature of the data set: Inhibition of SAPK2b/p38--beta-2 at 10 uM. The essentials: as §1
Data set [5] can be described thus: Clearance in rat. Format: ADME, organism-based. Particulars: Sprague-Dawley, in vivo. The gist of the method:
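Male Sprague Dawley rats (6-10 weeks) received IV 1 mg/kg (10% DMSO/90% saline) and PO 10 mg/kg (1% CMC/0.5% Tween 80). Serial tail-vein plasma was taken up to 24 h (IV) or 72 h (PO) and analysed by LC/MS/MS (9 ng/mL to 20 µg/mL). Parameters were calculated non-compartmentally.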

Data set [6] has as its target Ribosomal protein S6 kinase alpha-5 (Homo sapiens) (UniProt O75582). The experiment in a line: Inhibition of MSK1 at 10 uM. The essentials: as §1
For data set [7], the target named is cAMP-dependent protein kinase (PKA) (Homo sapiens) (UniProt P22694+P17612+P22612). Nature of the data set: Inhibition of PKA at 10 uM. The format is protein assay. The essentials: as §1
Data set [8] addresses Cyclin-dependent kinase 2/cyclin A (Homo sapiens) (UniProt P24941+P20248+P78396). The experiment in a line: Inhibition of CDK2/cyclin A at 10 uM. Format: protein-complex assay. The gist of the method: as §1
The target in data set [9] is RAC-alpha serine/threonine-protein kinase (Homo sapiens) (UniProt P31749). The experiment in a line: Inhibition of PKBa at 10 uM. The gist of the method: as §1
For data set [10], the target named is MAP kinase-activated protein kinase 2 (Homo sapiens) (UniProt P49137). Nature of the data set: Inhibition of MAPKAP-K2 at 10 uM. The essentials: as §1
The nature of data set [11]: Half life in rat at 1 mg/kg, iv. Particulars: Sprague-Dawley, in vivo. Format: ADME, organism-based. Also noted: dose 1 mg/kg, route intravenous. The essentials: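 Male Sprague Dawley rats (6-10 weeks), fed ad lib, dosed IV at 1 mg/kg (1 mg/mL in 10% DMSO/90% normal saline, 1 mL/kg). Tail-vein EDTA blood sampled 1, 5, 15, 30 min and 1, 2, 4, 8, 12, 24 h. Plasma analysed by LC/MS/MS after methanol protein precipitation, range 9 ng/mL to 20 µg/mL. Parameters derived by non-compartmental analysis.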

Data set [12] has as its target Mitogen-activated protein kinase 1 (Homo sapiens) (UniProt P28482). The experiment in a line: Inhibition of MAPK2/ERK2 at 10 uM. The gist of the method:
as §1

The species entered for a further data set is Homo sapiens. Particulars: at 10 µM.
For data set [13], the target named is Rho-associated protein kinase 2 (Homo sapiens) (UniProt O75116). The experiment in a line: Inhibition of ROCK 2 at 10 uM. The essentials:
as §1

Data set [14] has as its target Protein kinase C alpha type (Homo sapiens) (UniProt P17252). Nature of the data set: Inhibition of PKCa at 10 uM. The essentials: as §1

Sequence of RAC-alpha serine/threonine-protein kinase (Homo sapiens) (P31749 whole entry): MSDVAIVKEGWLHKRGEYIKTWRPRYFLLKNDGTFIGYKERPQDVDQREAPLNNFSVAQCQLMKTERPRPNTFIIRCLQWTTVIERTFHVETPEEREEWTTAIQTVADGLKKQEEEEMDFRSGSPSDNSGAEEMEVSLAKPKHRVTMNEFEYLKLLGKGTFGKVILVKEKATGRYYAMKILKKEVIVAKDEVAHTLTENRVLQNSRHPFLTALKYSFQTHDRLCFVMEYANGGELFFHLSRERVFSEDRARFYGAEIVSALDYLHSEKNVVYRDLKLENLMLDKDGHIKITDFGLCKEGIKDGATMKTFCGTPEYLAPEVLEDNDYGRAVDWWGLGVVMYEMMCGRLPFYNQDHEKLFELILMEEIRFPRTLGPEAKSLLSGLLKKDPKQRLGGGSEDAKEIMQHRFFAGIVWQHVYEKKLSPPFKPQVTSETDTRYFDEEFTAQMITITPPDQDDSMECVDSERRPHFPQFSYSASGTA
Sequence of Ribosomal protein S6 kinase alpha-5 (Homo sapiens) (O75582 whole entry, looked up): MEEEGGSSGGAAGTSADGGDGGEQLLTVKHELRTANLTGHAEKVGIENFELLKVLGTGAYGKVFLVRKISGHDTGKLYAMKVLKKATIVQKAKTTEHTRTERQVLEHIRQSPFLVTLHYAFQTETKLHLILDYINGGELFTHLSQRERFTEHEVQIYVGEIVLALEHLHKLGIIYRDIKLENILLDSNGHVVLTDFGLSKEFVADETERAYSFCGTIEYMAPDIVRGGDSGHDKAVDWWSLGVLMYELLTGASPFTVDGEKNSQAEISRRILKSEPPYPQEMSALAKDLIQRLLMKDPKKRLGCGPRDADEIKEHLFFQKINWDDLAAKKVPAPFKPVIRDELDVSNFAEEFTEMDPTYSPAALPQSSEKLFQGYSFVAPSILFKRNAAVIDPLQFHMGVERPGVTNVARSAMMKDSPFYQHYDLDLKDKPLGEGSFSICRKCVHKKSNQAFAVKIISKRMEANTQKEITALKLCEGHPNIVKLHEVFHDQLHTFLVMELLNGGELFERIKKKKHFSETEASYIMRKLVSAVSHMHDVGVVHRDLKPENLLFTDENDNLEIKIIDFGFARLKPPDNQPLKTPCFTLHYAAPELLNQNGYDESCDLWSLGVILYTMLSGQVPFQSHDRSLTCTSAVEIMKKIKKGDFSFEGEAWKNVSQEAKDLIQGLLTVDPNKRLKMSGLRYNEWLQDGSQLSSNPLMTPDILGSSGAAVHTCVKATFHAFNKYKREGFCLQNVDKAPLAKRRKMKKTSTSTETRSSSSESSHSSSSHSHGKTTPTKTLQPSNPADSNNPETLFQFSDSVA
Sequence of Rho-associated protein kinase 2 (Homo sapiens) (O75116 whole entry, looked up): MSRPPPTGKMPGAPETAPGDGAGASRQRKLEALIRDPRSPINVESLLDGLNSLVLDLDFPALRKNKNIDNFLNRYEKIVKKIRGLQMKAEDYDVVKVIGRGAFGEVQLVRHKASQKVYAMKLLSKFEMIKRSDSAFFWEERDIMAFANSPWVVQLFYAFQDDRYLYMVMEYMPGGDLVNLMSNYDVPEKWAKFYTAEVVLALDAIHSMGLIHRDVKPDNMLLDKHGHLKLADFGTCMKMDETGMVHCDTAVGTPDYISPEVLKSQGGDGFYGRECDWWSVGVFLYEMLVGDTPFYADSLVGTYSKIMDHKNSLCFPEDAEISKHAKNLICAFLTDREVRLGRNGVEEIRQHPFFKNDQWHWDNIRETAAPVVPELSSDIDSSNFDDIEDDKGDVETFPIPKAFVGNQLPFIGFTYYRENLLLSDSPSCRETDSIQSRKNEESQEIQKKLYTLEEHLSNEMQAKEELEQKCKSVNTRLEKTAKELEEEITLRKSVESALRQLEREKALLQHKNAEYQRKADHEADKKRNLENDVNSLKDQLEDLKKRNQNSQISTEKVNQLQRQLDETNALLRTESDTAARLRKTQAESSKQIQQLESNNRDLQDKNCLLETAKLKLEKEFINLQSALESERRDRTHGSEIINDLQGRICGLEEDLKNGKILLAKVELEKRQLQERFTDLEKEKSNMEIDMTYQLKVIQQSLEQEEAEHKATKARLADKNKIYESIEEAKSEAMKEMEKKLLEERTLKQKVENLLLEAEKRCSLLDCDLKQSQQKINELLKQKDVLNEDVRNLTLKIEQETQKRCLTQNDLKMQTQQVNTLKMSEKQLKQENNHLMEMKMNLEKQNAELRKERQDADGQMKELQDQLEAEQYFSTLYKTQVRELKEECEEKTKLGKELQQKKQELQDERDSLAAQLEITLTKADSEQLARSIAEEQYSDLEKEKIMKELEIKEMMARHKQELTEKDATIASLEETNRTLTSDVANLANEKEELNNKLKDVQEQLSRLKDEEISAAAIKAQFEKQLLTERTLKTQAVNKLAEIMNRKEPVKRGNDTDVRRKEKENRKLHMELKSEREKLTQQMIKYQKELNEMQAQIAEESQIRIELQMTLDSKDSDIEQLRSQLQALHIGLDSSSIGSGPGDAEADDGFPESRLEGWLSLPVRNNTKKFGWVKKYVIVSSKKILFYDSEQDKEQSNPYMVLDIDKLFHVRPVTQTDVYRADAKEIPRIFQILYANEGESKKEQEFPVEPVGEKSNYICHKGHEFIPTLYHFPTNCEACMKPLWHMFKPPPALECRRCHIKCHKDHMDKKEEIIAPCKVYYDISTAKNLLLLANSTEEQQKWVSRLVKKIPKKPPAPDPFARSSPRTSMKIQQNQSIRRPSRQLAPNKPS
Sequence of MAP kinase-activated protein kinase 2 (Homo sapiens) (P49137 whole entry, looked up): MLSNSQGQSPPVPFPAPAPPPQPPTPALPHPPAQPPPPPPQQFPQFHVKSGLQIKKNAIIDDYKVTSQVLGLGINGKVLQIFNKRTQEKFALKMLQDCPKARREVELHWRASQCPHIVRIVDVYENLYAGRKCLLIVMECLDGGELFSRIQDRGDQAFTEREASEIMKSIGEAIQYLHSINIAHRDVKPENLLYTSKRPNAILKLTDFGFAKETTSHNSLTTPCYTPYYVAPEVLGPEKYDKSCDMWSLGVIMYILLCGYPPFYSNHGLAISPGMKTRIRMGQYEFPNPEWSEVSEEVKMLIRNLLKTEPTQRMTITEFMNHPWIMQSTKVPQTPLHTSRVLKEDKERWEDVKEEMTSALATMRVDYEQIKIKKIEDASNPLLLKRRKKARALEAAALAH
Sequence of Mitogen-activated protein kinase 11 (Homo sapiens) (Q15759 whole entry): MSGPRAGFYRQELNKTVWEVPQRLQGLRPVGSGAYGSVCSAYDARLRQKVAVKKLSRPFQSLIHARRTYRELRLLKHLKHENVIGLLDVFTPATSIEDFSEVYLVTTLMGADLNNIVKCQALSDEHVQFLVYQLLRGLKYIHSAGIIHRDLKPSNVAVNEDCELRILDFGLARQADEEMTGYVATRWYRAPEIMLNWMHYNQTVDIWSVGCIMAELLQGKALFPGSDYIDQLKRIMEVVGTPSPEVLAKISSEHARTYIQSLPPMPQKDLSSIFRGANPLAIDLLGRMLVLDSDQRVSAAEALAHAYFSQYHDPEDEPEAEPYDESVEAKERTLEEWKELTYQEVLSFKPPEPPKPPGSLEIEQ
Sequence of Mitogen-activated protein kinase 1 (Homo sapiens) (P28482 whole entry): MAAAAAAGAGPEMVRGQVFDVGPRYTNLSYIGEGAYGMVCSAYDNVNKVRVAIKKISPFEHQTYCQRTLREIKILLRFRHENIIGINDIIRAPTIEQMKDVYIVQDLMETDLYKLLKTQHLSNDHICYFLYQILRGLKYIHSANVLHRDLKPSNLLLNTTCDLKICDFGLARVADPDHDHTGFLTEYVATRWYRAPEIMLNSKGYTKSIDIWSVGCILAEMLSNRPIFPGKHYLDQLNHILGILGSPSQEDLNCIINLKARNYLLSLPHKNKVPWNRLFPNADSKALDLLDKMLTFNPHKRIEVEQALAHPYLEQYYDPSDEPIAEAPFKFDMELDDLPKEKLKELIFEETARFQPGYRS
Sequence of Dual specificity mitogen-activated protein kinase kinase 1 (Q02750 whole entry): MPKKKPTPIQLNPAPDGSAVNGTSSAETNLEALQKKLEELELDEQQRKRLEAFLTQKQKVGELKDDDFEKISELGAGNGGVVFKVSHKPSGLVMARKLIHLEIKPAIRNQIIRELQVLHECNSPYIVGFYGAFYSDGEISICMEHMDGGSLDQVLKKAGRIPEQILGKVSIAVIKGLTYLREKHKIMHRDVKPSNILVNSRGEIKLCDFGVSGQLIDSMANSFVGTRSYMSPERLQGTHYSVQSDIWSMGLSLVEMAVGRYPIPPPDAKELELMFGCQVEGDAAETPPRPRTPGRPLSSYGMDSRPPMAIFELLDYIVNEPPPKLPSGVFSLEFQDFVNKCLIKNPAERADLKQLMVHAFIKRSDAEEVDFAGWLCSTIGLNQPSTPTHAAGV

For `Cc1c(Nc2ccc(Br)cc2F)c(C(=O)NOCCO)cn(C)c1=O`, the inhibition was 11% in data set [1]; -1% in data set [2]; 16% in [4]; 2% in [6]; 15% in data set [7]; 9% in [8]. For the same molecule, the inhibition in data set [9] was -4%; in data set [10], 8%; in data set [12] it was 6%; in the data set filed under Homo sapiens it was -7%; in data set [13], 13%; in [14], -3%. The molecule further showed a concentration for half-maximal inhibition (IC50) in data set [3] of 0.018 µM. Also, in data set [5], the clearance came to 8 mL/min/kg. The same molecule had a half-life in data set [11] of 1.6 h.
For `CCONC(=O)c1cn(C)c(=O)c(C)c1Nc1ccc(Br)cc1F`, the inhibition in data set [1] is 8%; in [2], 4%; in data set [4] it was 13%; in [6], 5%; in [7] it was -1%; in data set [8], 20%. Further, the inhibition in [9] is 6%; in data set [10], 14%; in data set [12], 6%; in the data set filed under Homo sapiens, -3%; in [13], 13%; in data set [14] it was 7%. The same molecule registered a clearance in data set [5] of 1.9 mL/min/kg. Further, the half-life in data set [11] was 2.5 h.
Consider `CONC(=O)c1cn(C)c(=O)c(C)c1Nc1ccc(Br)cc1F`, for which the inhibition in data set [1] was -3%; in data set [2] it was -4%; in [4], 5%; in data set [6] it was 6%; in [7], -7%; in data set [8], 8%. The inhibition was 12% in data set [9]; 1% in data set [10]; -9% in data set [12]; -9% in the data set listed under Homo sapiens; 10% in data set [13]; 0% in [14]. This molecule also displayed a half-inhibitory concentration (IC50) in data set [3] of 0.105 µM. The same molecule had a clearance in data set [5] of 1.5 mL/min/kg. The half-life in data set [11] is 3.5 h.
